Measured values as given in ChEMBL document CHEMBL3112531, “Synthesis and evaluation of 4-(2-pyrimidinylamino) benzamides inhibitors of hedgehog signaling pathway” (Bioorg Med Chem Lett, 2014).

Experiments:
[1] = Inhibition of hedgehog signaling pathway in mouse NIH/3T3 cells by Gli1-luciferase reporter gene assay; assay type: cell-based; settings: NIH3T3
[2] = Ratio of GDC-0449 IC50 to compound IC50 for hedgehog signaling pathway in mouse NIH/3T3 cells by Gli1-luciferase reporter gene assay; assay type: cell-based
[3] = AUC in Sprague-Dawley rat at 5 mg/kg, po; assay type: ADME, organism-based; parameters: dose 5 mg/kg, route oral; settings: plasma
In short: (§1)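 SD rats dosed orally at 5 mg/kg in 0.5% HPMC + 0.3% Tween-80 (pH 2.8). Blood samples (n = 3) were centrifuged at 4000 rpm for 5 min at 4 °C. Plasma concentration–time data were analysed noncompartmentally.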

[4] = Clearance in Sprague-Dawley rat at 5 mg/kg, po; assay type: ADME, organism-based; parameters: dose 5 mg/kg, route oral; settings: in vivo; in short: as §1
[5] = Mean residence time (0 to t) in Sprague-Dawley rat at 5 mg/kg, po; assay type: ADME, organism-based; parameters: dose 5 mg/kg, route oral; settings: in vivo; in short: as §1
[6] = AUC in Sprague-Dawley rat at 1 mg/kg, iv; assay type: ADME, organism-based; parameters: dose 1 mg/kg, route intravenous; settings: plasma
In short: (§2)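 SD rats given a single 1 mg/kg iv dose in 5% DMA + 5% Tween-80. Plasma concentration–time data were analysed by a noncompartmental approach.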

[7] = Cmax in Sprague-Dawley rat at 1 mg/kg, iv; assay type: ADME, organism-based; parameters: dose 1 mg/kg, route intravenous; settings: in vivo; in short: as §2
[8] = Half life in Sprague-Dawley rat at 1 mg/kg, iv; assay type: ADME, organism-based; parameters: dose 1 mg/kg, route intravenous; settings: in vivo; in short: as §2
Rattus norvegicus [9] = test: Volume of distribution at steady state in Sprague-Dawley rat at 5 mg/kg, po; assay type: ADME, organism-based; parameters: dose 5 mg/kg, route oral; settings: in vivo; in short: as §1
[10] = Volume of distribution at steady state in Sprague-Dawley rat at 1 mg/kg, iv; assay type: ADME, organism-based; parameters: dose 1 mg/kg, route intravenous; settings: Sprague-Dawley, in vivo, read-out: Vdss; in short: as §2
[11] = Half life in Sprague-Dawley rat at 5 mg/kg, po; assay type: ADME, organism-based; parameters: dose 5 mg/kg, route oral; settings: in vivo; in short: as §1
[12] = Clearance in Sprague-Dawley rat at 1 mg/kg, iv; assay type: ADME, organism-based; parameters: dose 1 mg/kg, route intravenous; settings: in vivo; in short: as §2
[13] = Cmax in Sprague-Dawley rat at 5 mg/kg, po; assay type: ADME, organism-based; parameters: dose 5 mg/kg, route oral; settings: in vivo; in short: as §1
[14] = Oral bioavailability in Sprague-Dawley rat at 5 mg/kg; assay type: ADME, organism-based; settings: in vivo
In short: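 Oral dosing of SD rats at 5 mg/kg in 0.5% HPMC + 0.3% Tween-80 (pH 2.8), with blood samples n = 3, alongside iv dosing at 1 mg/kg in 5% DMA + 5% Tween-80. Plasma concentration–time data were analysed noncompartmentally.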

[15] = (§3) Mean residence time (0 to t) in Sprague-Dawley rat at 1 mg/kg, iv; assay type: ADME, organism-based; parameters: dose 1 mg/kg, route intravenous; settings: Sprague-Dawley, in vivo; in short: as §2
Rattus norvegicus [16] = test: as §3; assay type: ADME, organism-based; parameters: dose 1 mg/kg, route intravenous; settings: in vivo; in short: as §2

Row | Structure (SMILES) | IC50 [1] [nM] | also measured
1 | Cc1ccc(CNCc2ccco2)cc1NC(=O)c1ccc(Nc2ncc(C)c(-c3ccc(OC(F)(F)F)cc3)n2)cc1 | 2.5 | 
2 | Cc1ccc(CN2CCN(c3ccccc3)CC2)cc1NC(=O)c1ccc(Nc2ncc(C)c(-c3ccc(OC(F)(F)F)cc3)n2)cc1 | 2 | 
3 | Cc1ccc(CN2C[C@@H](C)O[C@@H](C)C2)cc1NC(=O)c1ccc(Nc2ncc(C)c(-c3cnn(C)c3)n2)cc1 | 8.4 | 
4 | Cc1ccc(CN2CCC(O)CC2)cc1NC(=O)c1ccc(Nc2ncc(C)c(-c3cnn(C)c3)n2)cc1 | 21.2 | 
5 | Cc1ccc(CN(C)CCCN(C)C)cc1NC(=O)c1ccc(Nc2ncc(C)c(-c3ccc(OC(F)(F)F)cc3)n2)cc1 | 35.3 | 
6 | Cc1ccc(CN2CCCC2)cc1NC(=O)c1ccc(Nc2ncc(C)c(-c3cnn(C)c3)n2)cc1 | 9.2 | 
7 | Cc1ccc(CN2CC3CCN(C)C3C2)cc1NC(=O)c1ccc(Nc2ncc(C)c(-c3ccc(OC(F)(F)F)cc3)n2)cc1 (stereo not drawn) | 10.5 | 
8 | Cc1ccc(CN(CCO)CCO)cc1NC(=O)c1ccc(Nc2ncc(C)c(-c3cnn(C)c3)n2)cc1 | 31.9 | 
9 | Cc1ccc(CN2CCNCC2)cc1NC(=O)c1ccc(Nc2ncc(C)c(-c3ccc(OC(F)(F)F)cc3)n2)cc1 | 10.5 | 
10 | Cc1ccc(CN(CCNC(C)C)C(C)C)cc1NC(=O)c1ccc(Nc2ncc(C)c(-c3ccc(OC(F)(F)F)cc3)n2)cc1 | 10.9 | 
11 | Cc1ccc(CN2CCCc3ccccc32)cc1NC(=O)c1ccc(Nc2ncc(C)c(-c3ccc(OC(F)(F)F)cc3)n2)cc1 | 2.4 | 
12 | CCCN(C)Cc1ccc(C)c(NC(=O)c2ccc(Nc3ncc(C)c(-c4cnn(C)c4)n3)cc2)c1 | 17.5 | 
13 | Cc1ccc(CN2CC3CCCC3C2)cc1NC(=O)c1ccc(Nc2ncc(C)c(-c3ccc(OC(F)(F)F)cc3)n2)cc1 (stereo not drawn) | 1.6 | 
14 | Cc1ccc(CN2CCC(N3CCCCC3)CC2)cc1NC(=O)c1ccc(Nc2ncc(C)c(-c3ccc(OC(F)(F)F)cc3)n2)cc1 | 19.5 | 
15 | Cc1ccc(CN(C2CCCCC2)C2CCCCC2)cc1NC(=O)c1ccc(Nc2ncc(C)c(-c3ccc(OC(F)(F)F)cc3)n2)cc1 | 2.7 | 
16 | Cc1ccc(CN2CCCCC2)cc1NC(=O)c1ccc(Nc2ncc(C)c(-c3cnn(C)c3)n2)cc1 | 5.6 | 
17 | Cc1ccc(CNC(C)(C)C)cc1NC(=O)c1ccc(Nc2ncc(C)c(-c3cnn(C)c3)n2)cc1 | 18.1 | 
18 | Cc1ccc(CN2CCN(C)CC2)cc1NC(=O)c1ccc(Nc2ncc(C)c(-c3cnn(C)c3)n2)cc1 | 10 | 
19 | Cc1ccc(CNCCN2CCCCC2)cc1NC(=O)c1ccc(Nc2ncc(C)c(-c3ccc(OC(F)(F)F)cc3)n2)cc1 | 33.6 | 
20 | Cc1ccc(CNC2CCCC2)cc1NC(=O)c1ccc(Nc2ncc(C)c(-c3ccc(OC(F)(F)F)cc3)n2)cc1 | 1.6 | 
21 | CS(=O)(=O)c1ccc(C(=O)Nc2ccc(Cl)c(-c3ccccn3)c2)c(Cl)c1 [VISMODEGIB] | 7.2 | half-life [8]: 1.6 h
22 | Cc1ccc(CN2CCC[C@@H]2CN2CCCC2)cc1NC(=O)c1ccc(Nc2ncc(C)c(-c3ccc(OC(F)(F)F)cc3)n2)cc1 | 3.9 | 
23 | Cc1ccc(CN2CCc3sccc3C2)cc1NC(=O)c1ccc(Nc2ncc(C)c(-c3ccc(OC(F)(F)F)cc3)n2)cc1 | 1.5 | 
24 | Cc1ccc(CN2CCNC(=O)C2)cc1NC(=O)c1ccc(Nc2ncc(C)c(-c3ccc(OC(F)(F)F)cc3)n2)cc1 | 2 | 

Now those with a lower IC50 [1], led by results:

Row | IC50 [1] [nM] | Structure (SMILES) | also measured
25 | 1.3 | Cc1ccc(CN2CCOCC2)cc1NC(=O)c1ccc(Nc2ncc(C)c(-c3cnn(C)c3)n2)cc1 | AUC [3]: 3.8 µg·h/mL; CL/F [4]: 1.43 L/h/kg; MRT last [5]: 2.4 h; AUC [6]: 1.2 µg·h/mL; Cmax [7]: 2.1 µg/mL; half-life [8]: 0.8 h; Vdss (Rattus norvegicus [9]): 2.9 L/kg; Vd [10]: 0.9 L/kg; half-life [11]: 1.4 h; clearance [12]: 0.858 L/h/kg; Cmax [13]: 1.5 µg/mL; bioavailability [14]: 63.6%; MRT last [15]: 0.81 h
26 | 1.3 | Cc1cnc(Nc2ccc(C(=O)Nc3c(C)cccc3C)cc2)nc1-c1ccc(OC(F)(F)F)cc1 | MRT last [5]: 5.1 h; MRT (Rattus norvegicus [16]): 4 h
27 | 1.3 | Cc1ccc(CN2CCN(C(=O)C3CC3)CC2)cc1NC(=O)c1ccc(Nc2ncc(C)c(-c3ccc(OC(F)(F)F)cc3)n2)cc1 | 
28 | 1.1 | Cc1ccc(CNCCO)cc1NC(=O)c1ccc(Nc2ncc(C)c(-c3ccc(OC(F)(F)F)cc3)n2)cc1 | 
29 | 1.1 | Cc1ccc(CNc2ccccc2)cc1NC(=O)c1ccc(Nc2ncc(C)c(-c3ccc(OC(F)(F)F)cc3)n2)cc1 | 
30 | 1 | Cc1ccc(CN2CCCCC2)cc1NC(=O)c1ccc(Nc2ncc(C)c(-c3ccc(OC(F)(F)F)cc3)n2)cc1 | Ratio IC50 [2]: 7
31 | 0.93 | CCCN(C)Cc1ccc(C)c(NC(=O)c2ccc(Nc3ncc(C)c(-c4ccc(OC(F)(F)F)cc4)n3)cc2)c1 | 
32 | 0.9 | Cc1ccc(CNC(C)(C)C)cc1NC(=O)c1ccc(Nc2ncc(C)c(-c3ccc(OC(F)(F)F)cc3)n2)cc1 | 
33 | 0.89 | Cc1ccc(CN(C)C(C)C)cc1NC(=O)c1ccc(Nc2ncc(C)c(-c3ccc(OC(F)(F)F)cc3)n2)cc1 | 
34 | 0.77 | CCN1CCN(Cc2ccc(C)c(NC(=O)c3ccc(Nc4ncc(C)c(-c5ccc(OC(F)(F)F)cc5)n4)cc3)c2)CC1 | 
35 | 0.76 | Cc1ccc(CN2C(C)(C)CCCC2(C)C)cc1NC(=O)c1ccc(Nc2ncc(C)c(-c3ccc(OC(F)(F)F)cc3)n2)cc1 | 
36 | 0.72 | CCNCc1ccc(C)c(NC(=O)c2ccc(Nc3ncc(C)c(-c4ccc(OC(F)(F)F)cc4)n3)cc2)c1 | 
37 | 0.68 | Cc1ccc(CN2CCOCC2)cc1NC(=O)c1ccc(Nc2ncc(C)c(-c3ccccc3)n2)cc1 | AUC [6]: 0.71 µg·h/mL; Cmax [7]: 0.84 µg/mL; half-life [8]: 1 h; Vd [10]: 2.1 L/kg; clearance [12]: 1.4 L/h/kg; MRT last [15]: 1.2 h
38 | 0.61 | Cc1ccc(CN2CCN(C)CC2)cc1NC(=O)c1ccc(Nc2ncc(C)c(-c3ccncc3)n2)cc1 | AUC [6]: 0.27 µg·h/mL; Cmax [7]: 0.58 µg/mL; half-life [8]: 1.1 h; Vd [10]: 5.7 L/kg; clearance [12]: 3.69 L/h/kg; MRT last [15]: 0.9 h
39 | 0.59 | Cc1ccc(CN(C)C)cc1NC(=O)c1ccc(Nc2ncc(C)c(-c3ccc(OC(F)(F)F)cc3)n2)cc1 | 
40 | 0.47 | Cc1ccc(CN(CCO)CCO)cc1NC(=O)c1ccc(Nc2ncc(C)c(-c3ccc(OC(F)(F)F)cc3)n2)cc1 | 
41 | 0.45 | Cc1ccc(CN2C[C@@H](C)O[C@@H](C)C2)cc1NC(=O)c1ccc(Nc2ncc(C)c(-c3ccc(OC(F)(F)F)cc3)n2)cc1 | AUC [3]: 1.3 µg·h/mL; CL/F [4]: 3.11 L/h/kg; Ratio IC50 [2]: 7; MRT last [5]: 9.7 h; AUC [6]: 0.58 µg·h/mL; Cmax [7]: 0.3 µg/mL; half-life [8]: 9.2 h; Vdss (Rattus norvegicus [9]): 42.9 L/kg; Vd [10]: 20 L/kg; half-life [11]: 9.5 h; clearance [12]: 1.49 L/h/kg; Cmax [13]: 0.094 µg/mL; bioavailability [14]: 44.4%; MRT last [15]: 7.4 h
42 | 0.45 | Cc1ccc(CN2CCN(C)CC2)cc1NC(=O)c1ccc(Nc2ncc(C)c(-c3ccc(OC(F)(F)F)cc3)n2)cc1 | 
43 | 0.44 | Cc1ccc(CN2CCC(O)CC2)cc1NC(=O)c1ccc(Nc2ncc(C)c(-c3ccc(OC(F)(F)F)cc3)n2)cc1 | 
44 | 0.43 | Cc1ccc(CN2CCCC2)cc1NC(=O)c1ccc(Nc2ncc(C)c(-c3ccc(OC(F)(F)F)cc3)n2)cc1 | Ratio IC50 [2]: 7
45 | 0.34 | Cc1ccc(CN2CCSCC2)cc1NC(=O)c1ccc(Nc2ncc(C)c(-c3ccc(OC(F)(F)F)cc3)n2)cc1 | Ratio IC50 [2]: 7
46 | 0.29 | Cc1ccc(CN2C(C)(C)CC(=O)CC2(C)C)cc1NC(=O)c1ccc(Nc2ncc(C)c(-c3ccc(OC(F)(F)F)cc3)n2)cc1 | 
47 | 0.28 | Cc1ccc(CN2CCC(=O)CC2)cc1NC(=O)c1ccc(Nc2ncc(C)c(-c3ccc(OC(F)(F)F)cc3)n2)cc1 | 
48 | 0.23 | CCN(CC)Cc1ccc(C)c(NC(=O)c2ccc(Nc3ncc(C)c(-c4ccc(OC(F)(F)F)cc4)n3)cc2)c1 | 
